M1 antag: antagonists of rat M1 muscarinic receptor. P08482. CHO-M1 cells, Fluo-4 calcium, ACh EC80 antagonist mode; active compounds read low. B-score at 10 µM. 3.4% of 64,000 active;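 active means calcium fluorescence response, raw or row-and-column corrected B-score, differing from the plate sample mean either way at a set confidence level, mostly lower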
D1 mod: allosterically modulates the human D1 dopamine receptor; P21728; HEK293 D1, CRE-luciferase, dopamine EC30 potentiation; actives deviate in either direction; B-score at 10 µM; 5.9% of 58,000 active; AID 641;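 active means luminescence count or its row- and column-corrected plate score outside the 99.7% band of the plate's sample wells, on either side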
S1P1 ag pot: agonists and agonism potentiators of human S1P1 receptor | 0.57% of 56,000 active | AID 449 | activation, % at 9.5 µM | S1P1 CRE-bla cells, forskolin, beta-lactamase FRET, potentiator mode; S1P1 agonist co-added at EC20, 2 nM; 100% = saturating reference agonist, 0% = basal;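 active means activation above a cutoff set at the mean activation of all tested compounds plus 3 SD, cut at about 54% in these data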;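 further: forskolin at 4 µM as EC80 and the EC20 agonist is SEW2871; 100% = SEW2871 at its EC100 plus forskolin at EC80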
S1P3 agonist: S1P3 (human) receptor agonism; Q99500; S1P3 NFAT-BLA reporter cells, FRET ratio; relative to 1 µM S1P, basal subtracted; activation, % at 4.5 µM; 0.1% of 60,000 active; AID 373;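 active means activation above the screen-wide mean plus 3 SD, cut at about 4.5% in these data, passing the limit was not always enough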
Target sequence (Q99500 whole entry, looked up): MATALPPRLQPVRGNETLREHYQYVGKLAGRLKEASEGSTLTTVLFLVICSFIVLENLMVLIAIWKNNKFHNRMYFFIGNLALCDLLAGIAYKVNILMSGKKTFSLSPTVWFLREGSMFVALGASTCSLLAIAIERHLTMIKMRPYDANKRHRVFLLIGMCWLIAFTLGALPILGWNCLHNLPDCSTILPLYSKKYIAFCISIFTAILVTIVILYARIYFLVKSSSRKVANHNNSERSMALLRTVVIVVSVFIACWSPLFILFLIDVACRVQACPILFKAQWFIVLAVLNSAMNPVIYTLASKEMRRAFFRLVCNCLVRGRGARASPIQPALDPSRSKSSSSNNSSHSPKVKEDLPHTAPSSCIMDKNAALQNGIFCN
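Material: Human S1P3 NFAT-BLA reporter CHO cells | Incubation: Overnight plating, 4 h compound 37 °C, 2 h substrate RT | Signal: FRET β-lactamase substrate fluorescence, excitation 405 nm, 460/535 nm emission ratio, background-subtracted | Compound: 4.5 µM final, single dose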
M1 ag: activates the M1 muscarinic receptor | CHO-M1 cells, Fluo-4 calcium fluorescence, agonist mode; active compounds read high | B-score at 10 µM | 3% of 64,000 active;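 active means fluorescence rise, raw or as B-score row- and column-corrected plate score, outside the 99.7% band of its plate's samples, either direction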
M1 antag conf: confirmation of rat M1 muscarinic receptor antagonists; calcium response (max-min fluorescence) at 10 µM; shares compounds with M1 antag; CHO-M1 cells, Fluo-4 calcium, ACh EC80 antagonism; active compounds read low; 43% of 1,700 active;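 active means calcium response below the same-plate mean of wells given acetylcholine alone at its 80%-effect dose, minus 3 SD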;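 further: raw fluorescence intensity difference in arbitrary instrument units and not normalized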
mGluR4 antag: selectivity test for M1 antagonists: human mGluR4 receptor; 0.9% of 1,700 active; CHO-mGluR4 calcium flux, Fluo-4 fluorescence, glutamate EC80; active compounds read low; shares compounds with M1 antag; fluorescence response (max-min) at 10 µM;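 active means fluorescence response below the plate's average for near-maximal glutamate wells, less 3 SD of those wells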;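 further: raw unnormalized fluorescence span taken in the window right after glutamate addition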
* hit, by the source's call. In the library only some 11% were active in any assay of this set; here they are far more common.

`Cc1oc2c(c1C(=O)NCc1ccccc1)CCCC2` gave M1 antag -3.7*, S1P1 ag pot -11, S1P3 agonist -1, M1 ag 0.37, M1 antag conf 643 and mGluR4 antag 188.
For CCOC(=O)CC(=O)CSc1nc(C)cc(-c2cccnc2)c1C#N the results were M1 antag 0.25, D1 mod -0.65, S1P1 ag pot -34, S1P3 agonist 0 and M1 ag 0.024.
For COc1ccc(-c2nc3n(n2)C(c2ccccc2Cl)C(C(N)=O)=C(C)N3)cc1 (stereo not given) the results were M1 antag -3*, D1 mod -0.002, S1P1 ag pot -16, S1P3 agonist 0, M1 ag 0.34, M1 antag conf 626 and mGluR4 antag 245.
For O=C(CN1CCC(O)CC1)N1c2ccccc2C=Cc2ccccc21 the results were M1 antag -5.6*, D1 mod 0.34, S1P1 ag pot 6, S1P3 agonist -1, M1 ag -0.47, M1 antag conf 243* and mGluR4 antag 223.
CCCCC(CCC(=O)Nc1ccccc1C(=O)OCC)C(=O)O (stereo not given) was read as M1 antag -4.3*, D1 mod -0.036, S1P1 ag pot -9, S1P3 agonist 0, M1 ag 1.5, M1 antag conf 685 and mGluR4 antag 251.
For CCOC(=O)CSc1nc(C)c2cc(OC)ccc2n1 the results were M1 antag 0.48, D1 mod -0.047, S1P1 ag pot -1, S1P3 agonist 0 and M1 ag 1.8.
Cc1nc(NC2=NCN(C3CCCCC3C)CN2)nc2ccccc12 (stereo not given) was read as M1 antag -4.9*, D1 mod -0.2, S1P1 ag pot 0, S1P3 agonist -1, M1 ag -1.3, M1 antag conf 258* and mGluR4 antag 186.
Screening COC(=O)c1cc(=O)n2c(-c3ccccc3)csc2n1 returned M1 antag 0.022, D1 mod 0.018, S1P1 ag pot 6, S1P3 agonist -1 and M1 ag 0.032.
For Cc1cc(C)n(-c2c(F)c(F)c(CN3CCCCC3)c(F)c2F)n1 the results were M1 antag -2.5*, S1P1 ag pot -8, S1P3 agonist -1, M1 ag 0.028, M1 antag conf 640 and mGluR4 antag 187.
Screening CCOC(=O)c1c(CN(CC)CC)oc2cc(Br)c(O)cc12 returned M1 antag -2*, D1 mod 2.5, S1P1 ag pot -46, S1P3 agonist 0, M1 ag -0.43, M1 antag conf 679 and mGluR4 antag 217.
COc1cc(S(=O)(=O)N2CCN(C)CC2)c(OC)cc1Br was read as M1 antag -0.08, D1 mod -1.9, S1P1 ag pot 6, S1P3 agonist 1 and M1 ag -0.33.
`CC(=O)Nc1ccc(SCC(=O)c2cc(C)n(Cc3cccs3)c2C)cc1` gave M1 antag 0.057, D1 mod 0.06, S1P1 ag pot 13, S1P3 agonist 0 and M1 ag 0.29.
Screening CCCc1cc(Nc2c(C)n(C)n(-c3ccccc3)c2=O)n2c(nc3ccccc32)c1C#N returned M1 antag -2.4*, S1P1 ag pot -17, S1P3 agonist -3, M1 ag 0.29, M1 antag conf 482 and mGluR4 antag 237.
Nc1cc(C(=O)N2CCCC2)cc(C(=O)N2CCCC2)c1 was read as M1 antag -0.54, D1 mod -0.19, S1P1 ag pot 1, S1P3 agonist 1 and M1 ag -0.23.
Screening O=C1c2ccccc2C(=O)N1CC1=CCS(=O)(=O)C1 returned M1 antag -2*, D1 mod -0.029, S1P1 ag pot -2, S1P3 agonist -1, M1 ag -0.4, M1 antag conf 531 and mGluR4 antag 202.
N#CCSc1nc(-c2ccccc2)cs1 was read as M1 antag 0.54, D1 mod 0.076, S1P1 ag pot 1, S1P3 agonist 0 and M1 ag 0.32.
